Test [1] relates to KB. Nature of the test: Induction of apoptosis in human KB cells assessed as DNA fragmentation at 10 uM after 48 hrs by agarose gel electrophoresis. Format: functional, cell-based. An outline of the steps:
(§1)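 KB cells were treated 48 h with 10 or 20 µM, then lysed in EDTA/Tris pH 8.0/SDS/proteinase K buffer at 37 °C for 12 h, followed by RNase 1 h at 37 °C. DNA was phenol/chloroform extracted and ethanol precipitated, then run on 1.5% agarose gel with ethidium bromide and photographed for laddering.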

Test [2] deals with KB. Nature of the test: Induction of apoptosis in human KB cells assessed as decrease in BCL-2 expression at 20 uM after 48 hrs by Western blotting. Format: functional, cell-based. An outline of the steps: (§2)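 KB cells were treated 48 h with 10 or 20 µM, then lysed in NaCl/Tris pH 8.0/EGTA/EDTA/NaF/β-glycerophosphate/Triton/NP-40/PMSF buffer. Protein was quantified by BCA. Equal protein was run on 10–12% Tris-glycine gels and blotted. Blots were probed for JNK, Bax, Bcl-2, procaspase-9, procaspase-3 and tubulin, with HRP secondary and ECL detection. Bax/Bcl-2 ratio was derived from the blots.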
In general terms: In western blotting, separated proteins are transferred to a membrane and probed.

The subject of test [3] is KB. Nature of the test: Induction of apoptosis in human KB cells assessed as decrease in procaspase-9 expression at 20 uM after 48 hrs by Western blotting. Format: functional, cell-based. The essentials: as §2
Test [4] deals with KB. Nature of the test: Induction of apoptosis in human KB cells assessed as increase in caspase 3/7 activity at 20 uM after 48 hrs. Format: functional, cell-based. The essentials:
(§3)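 KB cells were cultured 48 h with 10 or 20 µM, then caspase-3/7 activity was measured with a Caspase-Glo 3/7 kit per the kit protocol and compared with control cells.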

Test [5] can be described thus: Antiproliferative activity against human ECA109 cells after 48 hrs by MTT assay. Format: functional, cell-based. Particulars: ECa-109, 48 h. An outline of the steps:
(§4)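 MTT assay after 48 h incubation with compound. MTT (5.0 mg/mL stock in RPMI-1640) was added and incubated a further 4 h at 37 °C. Formazan was dissolved in DMSO and absorbance read at 570 nm. IC50 is the concentration giving 50% decrease in cell growth, computed from dose-effect analysis. Triplicate wells, three independent experiments, values are means.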
On the technique in general: Tetrazolium dyes change colour on reduction, which living cells bring about.

A further test concerns A549. Nature of the test: Antiproliferative activity against human A549 cells after 48 hrs by MTT assay. It counts as functional, cell-based. To be noted: A549, 48 h. The essentials: as §4
The subject of test [6] is KB. Briefly: Induction of apoptosis in human KB cells assessed as decrease in procaspase-3 expression at 20 uM after 48 hrs by Western blotting. Format: functional, cell-based. An outline of the steps:
as §2

For test [7], the system named is KB. Nature of the test: Antiproliferative activity against human KB cells at 20 uM after 48 hrs by light microscopy.
A further test concerns K562. Nature of the test: Antiproliferative activity against human K562 cells after 48 hrs by MTT assay. To be noted: K562, 48 h. It counts as functional, cell-based. An outline of the steps: as §4
Test [8] concerns KB. Nature of the test: Induction of apoptosis in human KB cells assessed as increase in caspase 3/7 activity at 10 uM after 48 hrs. Format: functional, cell-based. The essentials: as §3
In test [9] the test system is KB. Nature of the test: Antiproliferative activity against human KB cells after 48 hrs by MTT assay. It counts as functional, cell-based. An outline of the steps:
as §4

The subject of test [10] is KB. Nature of the test: Induction of apoptosis in human KB cells assessed as increase in JNK expression at 20 uM after 48 hrs by Western blotting. Format: functional, cell-based. An outline of the steps:
as §2

The subject of a further test is SMMC-7721. Nature of the test: Antiproliferative activity against human SMMC7721 cells after 48 hrs by MTT assay. It counts as functional, cell-based. To be noted: SMMC-7721, 48 h. The essentials: as §4
For test [11], the system named is KB. Nature of the test: Induction of apoptosis in human KB cells assessed as DNA fragmentation at 20 uM after 48 hrs by agarose gel electrophoresis. It counts as functional, cell-based. An outline of the steps:
as §1

The test system of test [12] is KB. Briefly: Antiproliferative activity against human KB cells at 10 uM after 48 hrs by MTT assay. Format: functional, cell-based.
Test [13] in a line: Inhibition of PKC by […] assay. An outline of the steps: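 Recombinant PKC was incubated with reaction mixture containing a fluorescent PepTag PKC-specific peptide substrate at 30 °C for 30 min, then stopped by boiling. Phosphorylated (−1) and nonphosphorylated (+1) peptide were separated on 0.8% agarose in 50 mM Tris-HCl pH 8.0 at 100 V for 15 min and visualized under UV. IC50 values are means of three experiments.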

Test [14] has as its system KB. Briefly: Induction of apoptosis in human KB cells assessed as increase in Bax/Bcl-2 ratio at 20 uM after 48 hrs by Western blotting. Format: functional, cell-based. An outline of the steps:
as §2

The structures appear in SMILES notation. pIC50: −log10 of the molar value. Active and inactive are the calls of the source. No cut-off for these calls is given here.

One may read the pIC50 as −log10 of the IC50, conventionally taken in molar units. A high value points to a low IC50. On to `Cn1cc(C2=C(c3nn(CCCN4CCCCC4)c4ncccc34)C(=O)N(c3ccccc3)C2=O)c2ccccc21`, for which the outcome with KB [1], in the test on KB [2], with KB [3], with KB [4], in the test with KB [6] and in the test on KB [7] was Active. The result in the test on KB [8], in the test on KB [10], with KB [11], with KB [12] and with KB [14] was Active. The negative-log IC50 (pIC50) in [5] was 4.91; with A549 it was 4.69; in the test with K562, 5.42; in the test on KB [9], 5.25; with SMMC-7721, 5.52; in test [13] it was less than 5.00.

These data come from ChEMBL document CHEMBL1152933, “Synthesis and evaluation of novel 7-azaindazolyl-indolyl-maleimide derivatives as antitumor agents and protein kinase C inhibitors” (Bioorg Med Chem, 2009).
